Assay results published in PMC10213863 (Cell Reports Medicine, 2023).

What was measured:
[1] = MHV370 blood exposure during food dosing of NZB/W F1 mice; type: in vivo, mouse
How it was run: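 NZB/W F1 mice were fed diet containing test compound at 0.01% or 0.1%, with fresh food every two weeks. Daily food intake per mouse was calculated per cage. Whole-blood drug concentrations were measured by LC-MS/MS.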

mouse blood = assay: Cell viability in mouse blood; type: cell-based; settings: up to 10 μM
How it was run: (§1)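 Fresh human blood or 129/Sv mouse blood was taken into citrate and diluted 1:1 with RPMI1640. It was pre-incubated 30 min at 37°C, 5% CO2 with increasing concentrations of test compound or 0.25% v/v DMSO (final). Blood was then stimulated with TLR agonists at doses from earlier work, or with R848 (3 μM), and cytokines were quantified. Viability was checked by ATPlite luminescence.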

TLR8 = biological target: T1, TLR8 (Homo sapiens, UniProt Q9NR97); assay: Human whole blood assay, ssRNA-TNF; type: cell-based
T1 sequence (Q9NR97 27-1041): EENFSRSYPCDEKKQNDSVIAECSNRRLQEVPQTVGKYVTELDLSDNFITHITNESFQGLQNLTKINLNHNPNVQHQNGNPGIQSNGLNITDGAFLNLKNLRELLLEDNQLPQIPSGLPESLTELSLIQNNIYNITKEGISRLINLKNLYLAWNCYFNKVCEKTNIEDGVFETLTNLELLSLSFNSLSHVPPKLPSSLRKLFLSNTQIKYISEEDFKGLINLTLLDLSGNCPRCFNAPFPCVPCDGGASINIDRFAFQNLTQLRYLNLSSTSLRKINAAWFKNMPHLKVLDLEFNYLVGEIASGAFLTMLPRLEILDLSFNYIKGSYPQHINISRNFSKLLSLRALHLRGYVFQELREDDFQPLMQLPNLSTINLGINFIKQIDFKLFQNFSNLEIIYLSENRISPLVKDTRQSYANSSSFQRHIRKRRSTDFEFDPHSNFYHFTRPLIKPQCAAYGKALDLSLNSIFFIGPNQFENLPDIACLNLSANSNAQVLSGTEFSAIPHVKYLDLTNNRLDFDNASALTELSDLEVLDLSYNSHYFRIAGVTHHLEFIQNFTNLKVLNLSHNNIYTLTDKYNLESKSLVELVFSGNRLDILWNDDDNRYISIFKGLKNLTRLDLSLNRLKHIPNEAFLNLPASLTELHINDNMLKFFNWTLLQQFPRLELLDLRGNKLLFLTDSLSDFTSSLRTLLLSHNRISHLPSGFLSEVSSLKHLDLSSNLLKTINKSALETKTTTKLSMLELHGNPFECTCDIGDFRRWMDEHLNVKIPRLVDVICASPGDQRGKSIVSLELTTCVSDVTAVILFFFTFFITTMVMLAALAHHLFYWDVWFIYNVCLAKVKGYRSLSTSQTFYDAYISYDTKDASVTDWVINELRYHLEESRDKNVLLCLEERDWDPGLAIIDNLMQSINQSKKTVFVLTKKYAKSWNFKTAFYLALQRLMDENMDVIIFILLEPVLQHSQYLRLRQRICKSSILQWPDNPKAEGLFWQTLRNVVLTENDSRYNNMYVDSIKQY
How it was run: as §1

TLR9 [2] = biological target: T2, TLR9 (Homo sapiens, UniProt Q9NR96); assay: Human PBMC assay, ODN2216-induced IFN-α; type: cell-based
T2 sequence (Q9NR96 26-1032): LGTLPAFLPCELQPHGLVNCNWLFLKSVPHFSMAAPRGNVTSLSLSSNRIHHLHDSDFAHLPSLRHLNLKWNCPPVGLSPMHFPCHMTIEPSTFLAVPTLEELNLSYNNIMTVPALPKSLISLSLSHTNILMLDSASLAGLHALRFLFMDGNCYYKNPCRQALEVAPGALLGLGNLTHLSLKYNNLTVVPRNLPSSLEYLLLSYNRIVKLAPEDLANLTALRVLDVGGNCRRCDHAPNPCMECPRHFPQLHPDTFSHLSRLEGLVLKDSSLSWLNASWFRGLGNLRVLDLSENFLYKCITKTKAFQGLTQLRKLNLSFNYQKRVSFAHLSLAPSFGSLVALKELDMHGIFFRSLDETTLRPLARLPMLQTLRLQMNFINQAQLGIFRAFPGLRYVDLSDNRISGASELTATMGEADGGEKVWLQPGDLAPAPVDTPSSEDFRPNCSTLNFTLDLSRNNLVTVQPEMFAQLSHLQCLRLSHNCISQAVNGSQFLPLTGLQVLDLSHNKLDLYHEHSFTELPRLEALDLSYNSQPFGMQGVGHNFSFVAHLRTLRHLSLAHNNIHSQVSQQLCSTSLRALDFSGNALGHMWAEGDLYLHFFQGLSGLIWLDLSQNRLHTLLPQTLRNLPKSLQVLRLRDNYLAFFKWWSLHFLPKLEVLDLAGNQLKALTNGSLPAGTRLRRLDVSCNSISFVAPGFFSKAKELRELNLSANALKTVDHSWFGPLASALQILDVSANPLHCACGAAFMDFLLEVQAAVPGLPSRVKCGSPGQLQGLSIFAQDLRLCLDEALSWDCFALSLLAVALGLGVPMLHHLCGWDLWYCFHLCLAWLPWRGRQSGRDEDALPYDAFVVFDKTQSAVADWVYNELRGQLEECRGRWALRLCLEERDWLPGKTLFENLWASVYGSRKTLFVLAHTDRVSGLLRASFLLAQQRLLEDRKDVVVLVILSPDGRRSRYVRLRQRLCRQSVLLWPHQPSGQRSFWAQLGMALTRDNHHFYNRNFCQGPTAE
How it was run: (§2)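 Human PBMCs were pre-incubated 30 min with test compound, then stimulated with the respective TLR or IL-1R agonist at doses from earlier work. Cytokines in supernatants were quantified by immunoassay. Viability across the dose range was checked by CellTiter-Glo.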

TLR4 = TLR4 (Homo sapiens, UniProt O00206); assay: Human whole blood assay, LPS-TNF; type: cell-based
TLR4, sequence (O00206 24-839): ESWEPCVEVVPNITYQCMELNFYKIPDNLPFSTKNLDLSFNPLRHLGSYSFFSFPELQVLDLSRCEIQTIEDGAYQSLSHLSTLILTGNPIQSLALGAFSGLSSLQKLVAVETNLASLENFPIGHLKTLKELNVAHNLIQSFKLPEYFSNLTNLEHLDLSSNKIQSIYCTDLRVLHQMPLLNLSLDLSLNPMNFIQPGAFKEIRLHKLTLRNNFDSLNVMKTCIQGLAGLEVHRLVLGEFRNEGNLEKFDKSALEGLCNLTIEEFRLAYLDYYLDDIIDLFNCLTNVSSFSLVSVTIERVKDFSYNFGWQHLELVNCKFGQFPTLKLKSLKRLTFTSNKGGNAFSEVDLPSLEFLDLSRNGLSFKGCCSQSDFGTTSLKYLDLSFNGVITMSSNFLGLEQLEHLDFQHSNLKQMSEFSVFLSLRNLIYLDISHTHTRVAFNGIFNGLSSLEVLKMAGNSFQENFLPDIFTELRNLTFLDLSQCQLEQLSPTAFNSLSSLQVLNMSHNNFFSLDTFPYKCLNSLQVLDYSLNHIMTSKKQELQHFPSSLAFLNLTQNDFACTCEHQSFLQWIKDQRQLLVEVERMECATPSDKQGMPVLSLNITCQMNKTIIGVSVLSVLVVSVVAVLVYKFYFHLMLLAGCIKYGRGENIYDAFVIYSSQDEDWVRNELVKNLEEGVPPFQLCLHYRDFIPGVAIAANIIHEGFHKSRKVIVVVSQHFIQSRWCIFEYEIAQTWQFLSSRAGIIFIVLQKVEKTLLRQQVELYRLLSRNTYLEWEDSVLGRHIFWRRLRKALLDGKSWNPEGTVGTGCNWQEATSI
TLR4, sequence (Q9Y6Y9 19-160 partner): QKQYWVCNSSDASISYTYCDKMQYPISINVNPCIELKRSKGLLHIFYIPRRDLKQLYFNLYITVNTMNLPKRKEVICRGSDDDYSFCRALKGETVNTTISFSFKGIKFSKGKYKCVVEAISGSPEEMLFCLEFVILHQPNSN
How it was run: as §1

TLR9 [3] = biological target: TLR9 (Mus musculus, UniProt Q9EQU3); assay: Murine whole blood assay, ODN-IFN-α; type: cell-based
TLR9 (Mus musculus, UniProt Q9EQU3), sequence (Q9EQU3 26-1032): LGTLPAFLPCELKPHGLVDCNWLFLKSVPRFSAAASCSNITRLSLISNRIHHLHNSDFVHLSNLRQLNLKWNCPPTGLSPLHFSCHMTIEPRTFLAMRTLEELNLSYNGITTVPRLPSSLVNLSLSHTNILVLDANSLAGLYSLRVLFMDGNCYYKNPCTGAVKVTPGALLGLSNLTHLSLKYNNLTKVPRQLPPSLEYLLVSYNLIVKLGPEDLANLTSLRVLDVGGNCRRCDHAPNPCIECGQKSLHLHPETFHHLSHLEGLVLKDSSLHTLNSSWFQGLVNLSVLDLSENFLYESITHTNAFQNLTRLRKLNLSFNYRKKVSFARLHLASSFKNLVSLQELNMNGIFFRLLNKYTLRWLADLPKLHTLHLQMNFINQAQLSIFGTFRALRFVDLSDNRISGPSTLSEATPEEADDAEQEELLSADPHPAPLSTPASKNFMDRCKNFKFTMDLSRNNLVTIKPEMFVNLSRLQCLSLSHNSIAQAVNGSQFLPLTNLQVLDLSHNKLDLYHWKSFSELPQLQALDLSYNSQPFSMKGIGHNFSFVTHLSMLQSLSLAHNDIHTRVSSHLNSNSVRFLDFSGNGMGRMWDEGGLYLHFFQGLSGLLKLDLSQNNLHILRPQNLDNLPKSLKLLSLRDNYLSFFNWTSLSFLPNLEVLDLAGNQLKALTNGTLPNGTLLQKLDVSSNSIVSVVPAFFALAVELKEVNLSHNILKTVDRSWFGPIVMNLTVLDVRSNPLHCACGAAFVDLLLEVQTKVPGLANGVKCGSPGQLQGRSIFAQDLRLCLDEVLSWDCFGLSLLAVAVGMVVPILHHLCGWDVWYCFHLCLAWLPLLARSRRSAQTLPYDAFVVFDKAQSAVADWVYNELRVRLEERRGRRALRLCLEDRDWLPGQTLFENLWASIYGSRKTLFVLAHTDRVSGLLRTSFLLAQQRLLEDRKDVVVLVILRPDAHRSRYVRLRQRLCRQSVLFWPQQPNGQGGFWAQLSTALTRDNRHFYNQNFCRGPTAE
How it was run: as §1

[4] = tested on: PMA-mediated ROS secretion from neutrophils; assay: Human neutrophil ROS production, PMA stimulation; type: cell-based
How it was run: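 Cells were pre-treated 30 min with increasing concentrations of test compound or 0.1% v/v DMSO. They were then stimulated 30 min at 37°C, 5% CO2 with TL8-506 or PMA (50 ng/mL). ROS was detected with 2 μM dihydrorhodamine for 15 min at 37°C and read by flow cytometry. Signals were normalized to vehicle; viability was checked by CellTiter-Glo.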

TLR3 = TLR3 (Homo sapiens, UniProt O15455); assay: Ramos Blue reporter B cell line, Poly; type: cell-based; settings: Ramos cells; Poly(I:C) stimulation
TLR3, sequence (O15455 24-904): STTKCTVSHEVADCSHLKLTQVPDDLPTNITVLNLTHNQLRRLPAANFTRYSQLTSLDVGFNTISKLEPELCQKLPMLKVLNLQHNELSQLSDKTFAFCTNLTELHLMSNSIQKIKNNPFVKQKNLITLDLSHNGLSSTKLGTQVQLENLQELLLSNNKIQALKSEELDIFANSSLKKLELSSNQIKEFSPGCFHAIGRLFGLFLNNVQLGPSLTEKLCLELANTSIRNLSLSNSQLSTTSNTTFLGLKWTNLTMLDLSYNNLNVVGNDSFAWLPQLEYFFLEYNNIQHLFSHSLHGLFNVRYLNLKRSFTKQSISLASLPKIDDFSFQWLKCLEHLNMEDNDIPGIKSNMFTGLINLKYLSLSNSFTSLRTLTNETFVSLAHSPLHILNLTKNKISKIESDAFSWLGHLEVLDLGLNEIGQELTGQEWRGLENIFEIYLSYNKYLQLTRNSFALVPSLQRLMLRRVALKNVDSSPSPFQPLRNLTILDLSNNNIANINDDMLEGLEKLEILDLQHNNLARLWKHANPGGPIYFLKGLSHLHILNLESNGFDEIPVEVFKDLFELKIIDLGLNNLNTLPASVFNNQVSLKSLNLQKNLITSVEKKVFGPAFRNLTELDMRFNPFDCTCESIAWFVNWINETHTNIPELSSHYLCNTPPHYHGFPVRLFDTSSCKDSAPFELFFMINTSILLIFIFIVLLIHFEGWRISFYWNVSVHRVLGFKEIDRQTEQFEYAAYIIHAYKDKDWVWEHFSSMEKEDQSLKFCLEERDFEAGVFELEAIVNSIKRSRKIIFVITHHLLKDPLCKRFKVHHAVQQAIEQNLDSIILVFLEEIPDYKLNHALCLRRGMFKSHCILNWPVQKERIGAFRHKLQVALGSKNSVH
How it was run: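 Ramos Blue B reporter cells were pre-treated 30 min at 37°C, 5% CO2 with increasing concentrations of test compound or 0.25% v/v DMSO. They were then stimulated with the respective agonist, and reporter activity was read.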

TLR5 = TLR5 (Homo sapiens, UniProt O60602); assay: Human PBMC cytokine secretion, TLR5 agonist; type: cell-based; settings: human PBMCs; up to 10 μM; n = 5 donors, data not shown
TLR5, sequence (O60602 21-858): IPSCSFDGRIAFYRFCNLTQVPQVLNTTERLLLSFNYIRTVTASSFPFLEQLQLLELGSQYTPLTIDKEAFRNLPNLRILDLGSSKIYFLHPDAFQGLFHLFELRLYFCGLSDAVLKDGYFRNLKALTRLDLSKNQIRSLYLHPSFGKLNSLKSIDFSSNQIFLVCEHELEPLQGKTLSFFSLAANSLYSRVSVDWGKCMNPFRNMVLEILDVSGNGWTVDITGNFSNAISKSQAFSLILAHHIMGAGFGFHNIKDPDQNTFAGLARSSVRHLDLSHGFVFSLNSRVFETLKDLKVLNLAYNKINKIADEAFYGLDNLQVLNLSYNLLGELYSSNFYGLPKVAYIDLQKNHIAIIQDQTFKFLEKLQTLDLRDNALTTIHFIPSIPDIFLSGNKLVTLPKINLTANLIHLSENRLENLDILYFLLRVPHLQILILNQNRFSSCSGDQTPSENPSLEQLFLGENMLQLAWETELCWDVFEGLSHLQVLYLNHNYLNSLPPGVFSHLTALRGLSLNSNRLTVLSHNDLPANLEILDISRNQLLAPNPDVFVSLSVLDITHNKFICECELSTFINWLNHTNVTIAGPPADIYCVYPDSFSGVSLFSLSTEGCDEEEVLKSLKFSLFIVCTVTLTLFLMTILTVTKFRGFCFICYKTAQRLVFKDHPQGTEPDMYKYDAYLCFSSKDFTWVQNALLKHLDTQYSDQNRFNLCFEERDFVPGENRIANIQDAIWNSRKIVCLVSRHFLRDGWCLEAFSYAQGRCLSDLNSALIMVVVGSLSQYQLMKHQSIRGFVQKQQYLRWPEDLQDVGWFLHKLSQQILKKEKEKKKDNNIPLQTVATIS
How it was run: as §2

Cc1cc(N2CCc3c(c(C)nn3CC34CCC(NC(=O)[C@@H]5COCCN5)(CC3)CC4)C2)c2cnn(C)c2n1 [MHV370, (S)-N-(4-((5-(1,6-dimethyl-1H-pyrazolo[3,4-b]pyridin-4-yl)-3-methyl-4,5,6,7-tetrahydro-1H-pyrazolo[4,3-c]pyridin-1-yl)methyl)bicyclo[2.2.2]octan-1-yl)morpholine-3-carboxamide]
exposure level in blood ([1]; 0.01% MHV370 in food): 55 nM
exposure level in blood ([1]; 0.1% MHV370 in food): 1424 nM
effect on cell viability (mouse blood): did not show
IC50 (TLR8): 31 ± 4.4 nM
IC50 (TLR9 [2]): 1300 nM
activity following TLR4 activation (TLR4): inactive
IC50 (TLR9 [3]): > 10000 nM
functional inhibition of TLR9 (TLR9 [3]; mouse blood, up to 10 μM): did not show functional inhibition
block of ROS production, PMA stimulation [4]: but not with phorbol myristate acetate
inhibitory activity against TLR3 (TLR3): no or very limited inhibitory activity
interference with cytokine secretion, TLR5 agonist (TLR5): did not significantly interfere
